# Data reported in ChEMBL document CHEMBL4715831, “Design and synthesis of 2-((1H-indol-3-yl)thio)-N-phenyl-acetamides as novel dual inhibitors of respiratory syncytial virus and influenza virus A” (Eur J Med Chem, 2020).
# Tests used:
# [1] = Cytotoxicity against human HEp-2 cells assessed as cell viability at 50 uM measured after 48 hrs by MTS assay relative to control; assay type: cell-based; settings: read-out: Activity
# [2] = system: Respiratory syncytial virus; assay: Antiviral activity against GFP-fused wild-type RSV subgroup A Long infected in human HEp-2 cells at 50 uM measured 24 to 72 hrs post infection by fluorescence assay relative to control; assay type: functional; settings: time 24-72 hrs
# [3] = system: Respiratory syncytial virus; assay: Antiviral activity against GFP-fused wild-type RSV subgroup A Long infected in human HEp-2 cells measured 24 to 72 hrs post infection by fluorescence assay; assay type: functional, cell-based
# In short: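 HEp-2 cells plated, then after 24 h infected with RSV-mGFP using 3-fold serially diluted inocula starting from 3 × 10^4 pfu/well. Compounds came from a 100 mM DMSO stock, diluted as indicated. RFU read at 479/517 nm at 24, 48 and 72 h post-infection, with non-infected cells as background. Mean ± SD of at least three experiments.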
# [4] = Safety index, ratio of CC50 for human HEp-2 cells to EC50 for GFP-fused wild-type RSV subgroup A long infected in human HEp-2 cells; assay type: toxicity, cell-based; settings: read-out: Ratio CC50/EC50
# [5] = Cytotoxicity against human HEp-2 cells assessed as reduction in cell viability measured after 48 hrs by MTS assay; assay type: cell-based
# In short: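 HEp-2 cells plated; after 24 h, compound added and cells incubated 48 h. MTS (2 mg/ml) then added for 3 h at 37 °C in 5% CO2 and absorbance read at 490 nm. Untreated control set as 100%.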
# [6] = Cytotoxicity against HEK293T cells assessed as reduction in cell viability measured after 48 hrs by CCK8 assay; assay type: cell-based, HEK-293T; settings: human
# In short: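 293T cells treated for 48 h with six compound concentrations from 12.5 to 200 μM, with DMSO-only cells as control. CCK-8 then added for 1 h at 37 °C and OD read at 450 nm. Mean ± SD of three experiments.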
# [7] = system: Respiratory syncytial virus; assay: Antiviral activity against GFP-fused wild-type RSV subgroup A Long infected in human HEp-2 cells assessed as relative fluorescence intensity at 20 uM measured 24 to 72 hrs post infection by fluorescence assay; assay type: functional, Respiratory syncytial virus type A
# In short: (§1)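 RSV-mGFP infection of HEp-2 cells with compound at 20 μM added at the time of infection (0 h). Fluorescence read at excitation 479 nm and emission 517 nm at 24, 48 and 72 h post-infection. Values normalized to the DMSO control, set as 1; ribavirin was the positive control. Mean ± SD of three independent experiments.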
# Influenza A virus [8] = assay: Antiviral activity against Influenza A virus A/WSN/33(H1N1) infected in human HEK293T cells assessed as inhibition of viral replication at 10 uM measured after 24 hrs by Gaussia luciferase reporter gene method relative to control; assay type: functional; settings: A/WSN/1933(H1N1), HEK-293T
# [9] = system: Respiratory syncytial virus; assay: Antiviral activity against GFP-fused wild-type RSV subgroup A Long infected in human HEp-2 cells assessed as reduction in viral infection at 20 uM pretreated for 1 hr followed by viral infection measured 24 to 72 hrs post infection by fluorescence assay relative to control; assay type: functional, Respiratory syncytial virus type A; set-up: scale not given: the % may be the effect or the level left; settings: time 24-73 hrs
# In short: (§2)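 HEp-2 cells exposed to compound at 20 μM 1 h before RSV-mGFP infection (−1 h). GFP fluorescence read at 479/517 nm at 24, 48 and 72 h post-infection. Signal normalized to the DMSO control, set as 1; ribavirin was the positive control. Mean ± SD, three independent experiments.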
# [10] = system: Respiratory syncytial virus; assay: Antiviral activity against GFP-fused wild-type RSV subgroup A Long infected in human HEp-2 cells assessed as reduction in viral infection at 20 uM measured 24 to 72 hrs post infection by fluorescence assay relative to control; assay type: functional, Respiratory syncytial virus type A; set-up: scale not given: the % may be the effect or the level left; settings: time 24-72 hrs; in short: as §1
# [11] = system: Respiratory syncytial virus; assay: Antiviral activity against GFP-fused wild-type RSV subgroup A Long infected in human HEp-2 cells assessed as relative fluorescence intensity at 20 uM pretreated for 1 hr followed by viral infection measured 24 to 72 hrs post infection by fluorescence assay; assay type: functional, Respiratory syncytial virus type A; settings: time 24-73 hrs; in short: as §2
# Influenza A virus [12] = assay: Antiviral activity against Influenza A virus A/WSN/33(H1N1) infected in human HEK293T cells measured after 24 hrs by Gaussia luciferase reporter gene method; assay type: functional, organism-based; settings: A/WSN/1933(H1N1); for EC50: HEK-293T
# In short: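 HEK293T cells carrying a Gaussia luciferase reporter that is activated by IAV, infected with A/WSN/33 (H1N1) for 1 h at room temperature, then cultured 24 h at 37 °C with serially diluted compound. Supernatant Gluc read with coelenterazine-h (16.7 μM in PBS) as 0.5-s photon counts. Normalized to control set as 100%; ribavirin positive control; three experiments.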
# [13] = Safety index, ratio of CC50 for HEK293T cells to EC50 for antiviral activity against Influenza A virus A/WSN/33(H1N1) infected in human HEK293T cells; assay type: toxicity, cell-based; settings: read-out: Ratio CC50/EC50
# Influenza A virus [14] = assay: Antiviral activity against Influenza A virus A/WSN/33(H1N1) infected in MDCK cells measured after 24 hrs by Gaussia luciferase reporter gene method; assay type: functional, organism-based; settings: A/WSN/1933(H1N1)
# In short: (§3)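 MDCK cells infected with IAV A/WSN/33 (H1N1) or H3N2 for 1 h at room temperature, then cultured in fresh DMEM with serially diluted compound for 24 h at 37 °C. Gluc activity in the medium read with coelenterazine-h (16.7 μM in PBS). Normalized to control set as 100%; ribavirin positive control; mean ± SD of three experiments.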
# [15] = Antiviral activity against H3N2 infected in MDCK cells measured after 24 hrs by Gaussia luciferase reporter gene method; assay type: functional, cell-based, H3N2 subtype; settings: Influenza A virus; in short: as §3
# Influenza A virus [16] = assay: Antiviral activity against Influenza A virus A/WSN/33(H1N1) infected in HEK293T cells assessed as inhibition of viral replication at 20 uM pretreated for 2 hrs followed by viral infection and measured after 24 hrs by Gaussia luciferase reporter gene method relative to control; assay type: functional; settings: A/WSN/1933(H1N1), HEK-293T, time 26 hrs
# In short: (§4)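 Time-of-addition assay: compound at 20 μM added before infection or at infection (0 h) in HEK293T-Gluc cells infected with A/WSN/33 (H1N1). Supernatant Gaussia luciferase measured after 24 h with coelenterazine-h. Values normalized to the DMSO control, set as 100%; ribavirin positive control. Mean ± SD, three independent experiments.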
# Influenza A virus [17] = assay: Antiviral activity against Influenza A virus A/WSN/33(H1N1) infected in HEK293T cells assessed as inhibition of viral replication at 20 uM measured after 24 hrs by Gaussia luciferase reporter gene method relative to control; assay type: functional; settings: A/WSN/1933(H1N1), HEK-293T; in short: as §4
# Influenza A virus [18] = assay: Antiviral activity against Influenza A virus A/WSN/33(H1N1) infected in HEK293T cells co-transfected with NP/PA/PB1/PB2 complex assessed as inhibition of viral replication after 24 hrs by mini-genome replicon system based luciferase assay; assay type: functional, organism-based; settings: A/WSN/1933(H1N1); for EC50: HEK-293T
# In short: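 Minigenome assay: vRNA transcription read as luciferase activity 24 h after transfection. Normalized to control set as 100%. Mean ± SD of three independent experiments.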
# Influenza A virus [19] = assay: Antiviral activity against Influenza A virus A/WSN/33(H1N1) infected in HEK293T cells assessed as relative fluorescence intensity at 20 uM measured after 24 hrs by Gaussia luciferase reporter gene method; assay type: functional, A/WSN/1933(H1N1); in short: as §4
# Influenza A virus [20] = assay: Antiviral activity against Influenza A virus A/WSN/33(H1N1) infected in HEK293T cells assessed as relative fluorescence intensity at 20 uM pretreated for 2 hrs followed by viral infection and measured after 24 hrs by Gaussia luciferase reporter gene method; assay type: functional, A/WSN/1933(H1N1); settings: time 26 hrs; in short: as §4
Structure (SMILES),"viability at 48 h, 50 µM [1]",inhibition at 50 µM [2],EC50 [3],selectivity ratio [4],CC50 at 48 h [5],CC50 at 48 h [6],inhibition at 10 µM (Influenza A virus [8]),Activity [3],Activity (Influenza A virus [12]),EC50 (Influenza A virus [12]),selectivity ratio [13],EC50 (Influenza A virus [14]),EC50 [15],inhibition at 20 µM (Influenza A virus [16]),inhibition at 20 µM (Influenza A virus [17]),inhibition (Influenza A virus [18]),EC50 (Influenza A virus [18]),RFU (Influenza A virus [19]),RFU (Influenza A virus [20]),further results
O=C(CSc1c[nH]c2ccccc12)Nc1ccc(Cl)c(Cl)c1,81.8%,77.1%,32.7 µM,1.15,37.5 µM,,,,,,,,,,,,,,,
CCOc1ccccc1NC(=O)CSc1c[nH]c2ccc(OC)cc12,,,4.82 µM,379,1830 µM,> 100 µM,> 85%,Dose-dependent effect,Dose-dependent effect,1270 nM,> 79.4,,,,,,,,,RFU [7]: 0.11; Activity [9]: 99.4%; Activity [10]: 99.89%; RFU [11]: 0.06
CCOc1ccccc1NC(=O)CSc1c[nH]c2c(Br)c(OC)ccc12,,,2.92 µM,3.3,9.65 µM,> 100 µM,> 85%,Dose-dependent effect,Dose-dependent effect,1900 nM,> 52.6,3250 nM,1500 nM,99.7%,99.7%,Dose-dependent effect,3890 nM,0.28,0.14,
CCOc1ccccc1NC(=O)CSc1c[nH]c2cc(Cl)ccc12,,,5.58 µM,5.36,29.9 µM,> 100 µM,> 85%,Dose-dependent effect,Dose-dependent effect,1530 nM,> 65.4,2420 nM,1580 nM,99.7%,99.7%,Dose-dependent effect,1980 nM,0.22,0.14,
CCOc1ccccc1NC(=O)CSc1c[nH]c2ccccc12,65.2%,83.2%,11.8 µM,1.76,20.7 µM,,,,,,,,,,,,,,,
